TAAR1 ag: agonists of human TAAR1. Q96RJ0. CHO RD-HGA16 TAAR1, Fluo-8 calcium fluorescence; vehicle wells 0%, saturating PEA agonist 100%. activation, % at 3 µM. hit rate 0.99% among 360,000. AID 624467;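 active = activation above the mean activation of all test compounds in the run plus 3 SD, cut at about 38% in these data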
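System: CHO-derived RD-HGA16 cells with stable Gα16 and human TAAR1. Times: 17-24 h plating, Fluo-8 75 min 37 °C, 30 min RT. Measured by: calcium-sensitive Fluo-8 signal, excitation 470-495, emission 515-575 nm. Read-out basis: % activation relative to PEA EC100 response. Control set: DMSO and PEA EC100. Repeats: no replicates (n 1).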
CRFBP-R2 block: antagonists of CRF-binding protein/CRF-R2 receptor complex | hit rate 0.59% among 350,000 | inhibition, % at 11.8 µM | HEK293 CRF-R2/CRF-BP, CRF-induced calcium fluorescence | AID 588475;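 active = inhibition of the ligand-induced calcium signal above about 50% at the single tested concentration, limit read from the data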
ANO1 block: inhibitors of mouse TMEM16A calcium-activated chloride channel | normalized B-score (activity score, 25-100; higher = stronger inhibition) at 10 µM | HEK293 TMEM16A/YFP iodide influx fluorescence, ionomycin | hit rate 1.2% among 310,000 | Q8BHY3 | AID 588511;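 active = ratio plate-corrected score three or more library SD toward inhibition, starting fluorescence score within five deviations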;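 also: score derived from kinetic fluorescence span divided by baseline fluorescence per well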
Target sequence (Q8BHY3 whole entry, looked up): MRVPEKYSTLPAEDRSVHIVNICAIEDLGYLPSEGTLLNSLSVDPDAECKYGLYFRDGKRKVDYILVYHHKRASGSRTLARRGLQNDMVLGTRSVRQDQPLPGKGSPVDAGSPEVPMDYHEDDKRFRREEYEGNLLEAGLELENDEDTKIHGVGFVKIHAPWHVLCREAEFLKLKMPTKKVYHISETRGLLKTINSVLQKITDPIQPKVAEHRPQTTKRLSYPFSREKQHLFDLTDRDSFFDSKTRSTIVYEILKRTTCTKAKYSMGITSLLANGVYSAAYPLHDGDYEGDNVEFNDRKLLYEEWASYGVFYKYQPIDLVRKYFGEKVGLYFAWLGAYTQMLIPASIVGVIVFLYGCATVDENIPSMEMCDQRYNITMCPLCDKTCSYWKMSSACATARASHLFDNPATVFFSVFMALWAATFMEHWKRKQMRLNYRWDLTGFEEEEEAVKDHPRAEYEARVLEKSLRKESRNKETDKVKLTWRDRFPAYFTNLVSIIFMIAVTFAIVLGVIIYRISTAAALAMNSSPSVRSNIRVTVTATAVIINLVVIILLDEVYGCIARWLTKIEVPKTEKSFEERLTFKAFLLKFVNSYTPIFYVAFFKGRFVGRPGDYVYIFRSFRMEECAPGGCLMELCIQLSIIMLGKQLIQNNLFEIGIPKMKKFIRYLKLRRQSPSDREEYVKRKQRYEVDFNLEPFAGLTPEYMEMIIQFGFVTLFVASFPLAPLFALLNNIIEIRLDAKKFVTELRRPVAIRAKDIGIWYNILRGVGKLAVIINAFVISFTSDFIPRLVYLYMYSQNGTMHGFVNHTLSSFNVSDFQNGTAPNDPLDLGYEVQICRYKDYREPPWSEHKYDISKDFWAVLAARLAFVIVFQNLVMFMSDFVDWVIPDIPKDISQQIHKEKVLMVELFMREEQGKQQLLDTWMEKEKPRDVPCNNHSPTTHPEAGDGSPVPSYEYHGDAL
TAAR1 antag: human TAAR1 antagonism. inhibition, % at 3 µM. CHO RD-HGA16 TAAR1, Fluo-8 calcium fluorescence, antagonist. hit rate 1.5% among 360,000. AID 624466. Q96RJ0;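 active = inhibition above a per-plate cutoff, the mean inhibition of test compounds on that plate plus 3 SD, cut at about 49% in these data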;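 also: 0% = DMSO plus EC80 beta-PEA response and 100% = DMSO alone without agonist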
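Test system: CHO RD-HGA16 cells bearing hTAAR1 | Reagent: β-PEA, EC80 | Compound dosing: 3 µM, single point | Schedule: Dye loading 75 min at 37 °C, then 30 min room temperature | Signal: Calcium fluorescence with Fluo-8 | Evaluation: Percent inhibition of PEA-evoked calcium signal, max/basal emission ratio | Control set: DMSO-only wells and EC80 β-PEA-stimulated wells | Repeats: Singlicate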
CRFR2-BP ag: CRF-BP/CRF-R2 complex agonism; activation, % at 13.2 µM; hit rate 0.46% among 350,000; HEK293 CRF-R2/CRF-BP, calcium dye fluorescence (FLIPR); percent of saturating CRF peptide response;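 active = activation of at least 50%, plus an integration ratio under a set limit after plate pattern correction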;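 also: plate controls were neutral control wells without compound for no effect and CRF at EC100 for full effect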
TMEM16A act: activators or potentiators of mouse TMEM16A chloride channel | HEK293 TMEM16A/YFP-H148Q/I152L, iodide quench fluorescence; stronger effect = lower value | Q8BHY3 | hit rate 0.3% among 340,000 | B-score at 10 µM;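 active = fluorescence-ratio B-score plate-corrected deviation score at least 3 library SD below zero, with starting fluorescence score within 5 deviations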;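 also: channel opened by trigger with iodide after compound preincubation; score built on the fluorescence ratio of max minus min over baseline; more negative score means more quench and so TMEM16A activation or potentiation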
The depositor's hits bear a star; i = inactive; nt = no result shown. In the library only some 3.9% were active in any assay of this set; here they are far more common.

SMILES	TAAR1 ag	CRFBP-R2 block	ANO1 block	TAAR1 antag	CRFR2-BP ag	TMEM16A act
COc1cc(NS(=O)(=O)c2c(C)[nH]c(C)c2C(=O)N2CCCCC2)cc(OC)c1OC	3	4	i	-11	-1	i
COc1cc(OC)cc(N(C(=O)CNC(=O)c2cccs2)C(C(=O)NCC2CCCO2)c2ccc(OC)c(OC)c2)c1 (configuration not stated)	3	-68	i	12	53*	i
O=C(NCCc1ccccc1)c1ccc(NC(=O)C2CCCCC2)cc1	5	10	nt	49*	-3	nt
Cc1cc(C)c(C)c(S(=O)(=O)NCc2ccc(C(=O)N3CCOCC3)cc2)c1C	6	1	i	-14	1	i
O=C(N/N=C\c1c(F)c(F)c(F)c(F)c1F)c1ccc(-c2ccccc2)cc1	2	-12	i	-3	1	i
COc1ccc(-n2c(=S)[nH]c3cc(C(=O)NCCCN4CCOCC4)ccc3c2=O)cc1OC	2	10	i	6	1	i
CN(C)c1ccc(Sc2ccc3nc(N)nc(N)c3c2)cc1	44*	-33	nt	12	1	nt
O=C(Nc1cccnc1)c1ccc(-c2ccc(Cl)cc2)o1	1	57*	i	-6	-1	i
O=S(=O)(Nc1cc(Cl)ccc1-n1cncn1)c1ccccc1Cl	11	106*	nt	-1	0	i
CCOc1ccc(N(C)S(=O)(=O)c2cc(-c3cc(C)no3)ccc2CC)cc1	2	-5	i	58*	5	i
Cc1nnc(SCC(=O)c2cc(C)n(C3CC3)c2C)s1	3	-26	i	-16	52*	i
CN(CC(=O)Nc1cccc(Cl)c1)S(=O)(=O)c1ccc2[nH]c(=O)oc2c1	0	-6	i	0	-1	i
O=C(CSc1n[nH]c(=O)n1Cc1ccco1)Nc1ccccc1Cl	4	1	i	-11	-1	i
CSc1ccccc1C(=O)N1CCN(S(=O)(=O)c2sc(C(=O)O)c(C)c2C(=O)O)CC1	1	84*	nt	-19	1	i
COc1ccc(Cl)cc1N1C(=O)/C(=C/c2sccc2C)N=C1SCC(=O)NC1CC1	1	12	nt	-6	3	nt
Cc1ccsc1C(=O)Nc1ccc(OCc2ccccc2)cc1	17	2	i	54*	14	i
O=[N+]([O-])c1ccc2nc(NN=Cc3ccc(O)cc3)sc2c1	12	-16	nt	51*	0	i
COc1cc2cc(CN(Cc3nnnn3Cc3ccco3)C3CCCCC3)c(=O)[nH]c2cc1OC	9	4	i	4	14	i
COc1cc(-c2cc(C(=O)Nc3cccc(C(C)=O)c3)c3ccccc3n2)cc(OC)c1OC	20	9	i	68*	1	i
COC(=O)c1ccccc1NC(=O)CN(CCc1ccccc1)S(C)(=O)=O	9	-8	i	4	-1	i
O=C1Nc2ccccc2N(C(=O)c2ccc3ccccc3c2)C1c1nc2ccccc2[nH]1 (configuration not stated)	4	nt	nt	0	nt	nt
O=C(NCCc1cccnc1)C1CCC(=O)N(CCc2cccc(F)c2)C1 (configuration not stated)	1	2	i	-13	0	i
CCS(=O)(=O)N1CCN(c2ccc([N+](=O)[O-])c(NCC3CCCO3)c2)CC1 (configuration not stated)	2	5	i	8	-2	i
COC(CNC(=O)c1coc2nc3ccccc3nc12)OC	0	0	i	-1	-1	i
CC(C)N(CCn1c(=S)[nH]c2ccccc2c1=O)C(C)C	5	5	i	11	50*	i
CCc1cc2c(SCC#N)ncnc2s1	-1	9	i	4	1	i
COCCN1C(=O)C(C(=O)OC)CC2=C1CC(C)(C)CC2=O (configuration not stated)	2	10	nt	-6	-4	nt

Screening data as filed in PubChem BioAssay.
